In the library only some 3.6% were active in any assay of this set; here they are far more common.
EBNA-1 inhibitor – EBNA-1 DNA-binding inhibitors, primary screen, biochemical, fluorescence polarization | 0.34% of 300,000 active | AID 1950, 2009 | inhibition, % at 14.8 µM; in the data active means inhibition above about 28%
ZTA DNA inh – blocks Epstein-Barr virus ZTA, an EBNA-1 counter-screen; inhibition, % at 11 µM; ZTA-DNA binding, fluorescence polarization; AID 2234; P03206; 0.15% of 320,000 active; in the data active means inhibition above about 33%
Target sequence (P03206 whole entry, looked up): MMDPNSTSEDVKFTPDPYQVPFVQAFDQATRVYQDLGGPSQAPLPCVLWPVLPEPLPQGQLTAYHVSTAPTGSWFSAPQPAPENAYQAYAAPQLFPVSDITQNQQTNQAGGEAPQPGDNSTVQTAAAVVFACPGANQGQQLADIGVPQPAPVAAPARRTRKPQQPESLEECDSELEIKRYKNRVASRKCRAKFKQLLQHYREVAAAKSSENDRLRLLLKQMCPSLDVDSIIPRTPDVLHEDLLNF
FGF22 binding – binders of human FGF22 protein, primary screen, FGF22 synaptogenesis inhibitor project, biophysical, thermal shift, single point. 1.5% of 340,000 active. recombinant FGF22 thermal shift, SYPRO orange fluorescence; percent of sucrose octasulfate shift, DMSO zero. AID 651658, 2012. activity (Tm shift, normalised), % at 9.99 µM;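 active means mean Tm shift, scaled 0 neutral to 100 positive control, at about 1.3% or above, every replicate too, limit read from the data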
Target sequence (Q9HCT0 whole entry, looked up): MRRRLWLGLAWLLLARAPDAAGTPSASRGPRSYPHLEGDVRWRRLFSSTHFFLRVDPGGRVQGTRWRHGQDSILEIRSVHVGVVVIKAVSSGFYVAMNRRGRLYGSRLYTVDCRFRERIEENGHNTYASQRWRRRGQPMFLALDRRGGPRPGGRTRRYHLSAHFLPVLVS
NR3A LBD binder – binders of NR3A ligand-binding domain, primary screen, biophysical, differential scanning fluorimetry, uHTS. 2.5% of 340,000 active. Tm shift relative to glycine control, % at 25 µM. Glutamate receptor ionotropic, NMDA 3A (GRIN3A) ligand-binding domain. NR3A LBD differential scanning fluorimetry, Tm shift; 0% = protein alone, 100% = glycine-bound protein;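 active means melting temperature shift of at least 10% of the positive control shift, at one fixed dose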
DNA FID counter – compounds displacing fluorescent DNA intercalator, primary screen, artefact control for HCV NS3 helicase inhibitor project, biochemical, FID fluorescence; DNA fluorescent intercalator displacement; inhibition, % at 7.9 µM; 0.17% of 290,000 active; in the data active means inhibition above about 37%;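 further: 0% = vehicle and 100% = reference compound; higher means more ethidium bromide displaced from hairpin DNA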
NS3 helicase inh – inhibitors of HCV NS3 helicase, primary screen, biochemical, Cy5 molecular beacon fluorescence. 0.56% of 290,000 active. Hepatitis C virus NS3 helicase. inhibition, % at 10.9 µM. NS3 helicase DNA unwinding. AID 1800, 2009;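 active means inhibition above the mean of all tested compounds plus 3 SD, set per campaign, cut at about 35% in these data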;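 further: 0% = DMSO wells and 100% = thioflavine S control wells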
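System: Hepatitis C virus NS3 helicase domain fragment enzyme | Reagent: Annealed dual-labelled DNA beacon duplex, ATP-started | Compound dosing: 10.9 µM single point, 0.8% DMSO | Incubation: 1 h reaction at 25 °C, ATP-initiated | Technique: Cy5 fluorescence | Evaluation: Percent inhibition from t60/t0 fluorescence ratio | Benchmarks: Low DMSO, high thioflavine S at 110 µM | Replication: Singlicate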
* marks the source's active call; other numbers are inactive results; x = not tested or not shown.

SMILES	EBNA-1 inhibitor	ZTA DNA inh	FGF22 binding	NR3A LBD binder	DNA FID counter	NS3 helicase inh
COc1ccc(OC)c2c1sc(=NC(=O)c1ccco1)n2C	-5	-6	0	16*	-1	-7
CCCN1[C@@H]2c3ccc(-c4ccc(OC)cc4)c(=O)n3C[C@@H]2[C@@H](CO)[C@@H]1C(=O)N(C)C	x	x	0	x	x	x
C[C@@H]1CN([C@H](C)CO)C(=O)c2cccc(NS(=O)(=O)c3cccs3)c2O[C@H]1CN(C)S(=O)(=O)c1ccccc1	x	x	0	x	x	x
O=C(Nc1ccc(Oc2ncnc3cc(Cl)ccc23)nc1)c1cccs1	-10	0	0	11*	0	-1
C[C@H]1CCCCO[C@H](CN(C)Cc2ccc3c(c2)OCO3)[C@@H](C)CN([C@@H](C)CO)C(=O)c2cc(NC(=O)C3CCCCC3)ccc2O1	x	x	0	x	x	x
CCOc1cc(/C=N/NC(=O)c2nnn(-c3nonc3N)c2C)ccc1OCc1ccc(F)cc1	2	18	0	15*	-15	-5
Cc1noc(C)c1S(=O)(=O)Nc1ccc2c(c1)C(=O)N([C@H](C)CO)C[C@H](C)[C@H](CN(C)Cc1ccc(C(=O)O)cc1)OCCCC[C@@H](C)O2	x	x	1.4*	x	x	x
NC(=O)c1ccsc1NC(=O)COC(=O)Cc1cccc2ccccc12	-5	-4	x	24*	-10	-4
COc1ccc(CN(C)C[C@@H]2OCCCC[C@@H](C)Oc3ccc(NS(=O)(=O)c4ccccc4)cc3C(=O)N([C@H](C)CO)C[C@H]2C)cc1	x	x	1	x	x	x
CCCC#Cc1cnc2c(c1)C(=O)N([C@@H](C)CO)C[C@H](C)[C@@H](CN(C)C(=O)c1ccc(F)cc1)O2	x	x	0	x	x	x
O=C(COC(=O)c1ccc(O)cc1O)Nc1cc(-c2ccccc2)nn1-c1ccccc1	-7	-7	1	25*	x	x
c1ccc(-c2csc(Nc3ccccn3)n2)cc1	-12	-5	0	-4	-6	-8
Fc1ccccc1-c1nc(NCCCN2CCOCC2)c2ccccc2n1	8	-10	0	-2	23	-2
Cc1cccc(N/C=C/C(=C(C#N)C#N)N(C)C)c1	-5	-3	x	2	-2	-1
C[C@H]1CN([C@@H](C)CO)C(=O)c2cc(NC(=O)CCC(F)(F)F)ccc2O[C@@H]1CN(C)Cc1ccc(Cl)c(Cl)c1	x	x	-1	x	x	x
COc1ccc2nc(C)cc(NCCN3CCOCC3)c2c1	-3	0	0	2	32	9
CSc1nc2c([nH]1)c(=S)n(C)c(=O)n2C	x	x	43*	1	x	x
Cc1cc(O)c(-c2cc(C(=O)Nc3ccc(S(=O)(=O)N4CCOCC4)cc3)[nH]n2)cc1C	-16	-7	x	32*	3	-17
CCC(=O)Nc1ccc2c(c1)OC[C@@H](C)N(Cc1ccncc1)C[C@@H](C)[C@H](OC)CN(C)C2=O	x	x	0	x	x	x
O=C(N/N=C/c1cccc(F)c1)c1cc(-c2ccco2)nc2ccccc12	10	-4	x	-2	-6	40*
Cc1c(C(=O)Nc2ccc3c(c2)OCO3)sc2nc(-c3ccccc3)cn12	21	-9	x	27*	2	-4
CO[C@H]1CN(C)C(=O)c2cc(NC(=O)c3cnccn3)ccc2OC[C@H](C)N(C(C)=O)C[C@@H]1C	x	x	0	x	x	x
CNC(=O)CSc1nc2sccc2c(=O)n1-c1ccccc1	2	10	0	0	-5	2
CCC(=O)NC(NC(=S)Nc1cccc2cccnc12)C(Cl)(Cl)Cl (stereo not given)	-3	-1	0	-16	-4	-1
CNC(=O)C[C@H]1CC[C@@H]2[C@H](COC[C@H](O)CN2Cc2ccc(Cl)c(Cl)c2)O1	x	x	0	x	x	x
SMILES	EBNA-1 inhibitor	ZTA DNA inh	FGF22 binding	NR3A LBD binder	DNA FID counter	NS3 helicase inh
C[C@@H]1CCC(=O)N(C[C@@H](C)CSc2ccc(Br)cc2)CC1	x	-24	43*	3	x	x
CC(C)NC(=O)N1[C@H](CN(C)C(=O)c2ccccc2)[C@@H](c2ccccc2)[C@@H]1CO	x	x	-1	x	x	x
COc1ccc2[nH]cc(/C=C/C(=O)c3ccccc3)c2c1	-2	2	0	29*	-3	-11
Cc1cc(C)n(-c2ccc(C(=O)NCCCN3CCOCC3)cc2)n1	14	18	44*	0	-1	5
CC=Cc1ccc2n(c1=O)C[C@H]1[C@H](CO)[C@@H](C(=O)NCCC)N(Cc3cccnc3)[C@@H]21 (mixture of isomers)	x	x	0	x	x	x
COc1ccc(Nc2nc(-c3ccc4c(c3)NC(=O)CO4)cs2)cc1	-6	-6	0	15*	-4	-8
Cc1ccc(S(=O)(=O)N(C)C[C@H]2OCCCC[C@@H](C)Oc3ccc(NS(=O)(=O)c4c(C)noc4C)cc3C(=O)N([C@@H](C)CO)C[C@@H]2C)cc1	x	x	0	x	x	x
S=c1nc(C2COc3ccccc3O2)[nH][nH]1 (stereo not given)	0	-4	43*	0	-1	2
NNc1nc(NCc2ccccc2)nc(N2CCOCC2)n1	2	-12	x	14*	-18	-8
COCC(=O)N(C)C[C@@H]1Oc2ncc(C#Cc3ccc(OC)cc3)cc2C(=O)N([C@H](C)CO)C[C@@H]1C	x	x	0	x	x	x
Cc1ccc2oc(-c3ccc(C)c(NC(=O)Cc4cccs4)c3)nc2c1	-6	-3	x	-2	1	0
COc1cc(/C=N/NC(=O)c2cc(-c3ccc4c(c3)OCO4)n[nH]2)ccc1O	2	3	0	28*	-6	14
CC(C)(C)c1[nH]nc2c1C(c1ccco1)C(C#N)=C(N)O2 (stereo not given)	-4	-5	44*	-1	-6	-2
CCOCCCNC(C(=O)Nc1ccc(OC)c(Cl)c1)c1ccccc1 (stereo not given)	11	2	43*	0	-12	-3
Cc1cccc(NCc2nc3ccccc3n2C)c1	-4	-2	x	-4	-5	-7
CNC[C@H]1OCCCC[C@H](C)Oc2ccc(NC(=O)c3ccncc3)cc2C(=O)N([C@H](C)CO)C[C@@H]1C	x	x	0	x	x	x
CC1(C)CC(=O)C(C=NCCN2CCN(C(=O)CCl)CC2)=C(O)C1	6	13	0	2	-2	3
CS(=O)(=O)Nc1ccc2c(c1)[C@H]1C[C@@H](CC(=O)N3CCCCC3)O[C@H](CO)[C@H]1O2	x	x	0	x	x	x
